Screens deposited in PubChem BioAssay by several laboratories.
proCasp7 act: counter-screen: procaspase-7 (human) activation | 0.093% of 330,000 active | AID 463210 | recombinant procaspase-7, Ac-DEVD-pNA absorbance 405 nm; D23A/D198A/D206A triple mutant, cannot self-cleave; scale: DMSO 0, 5 µM enzyme 100 | activation, % at 8.5 µM | P55210;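 active means percent activation above the screen-wide mean plus 3 SD, cut at about 25% in these data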
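Replicates: singlicate. Assay system: Procaspase-7 triple mutant (PC-7 D3A). Signal: 405 nm absorbance of p-nitroaniline. Times: 1 h preincubation, 2 h reaction. Buffer or medium: Zinc-free HEPES pH 7.4 with 300 mM NaCl, 0.01% Triton X-100. Also added: DEVD-pNA substrate. Benchmarks: DMSO wells as 0%, DMSO with 5 µM added PC-7 as 100%.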
sPLA2-III inh: Inhibits HGIII-sPLA2 liposome hydrolysis, primary screen; Q9NZ20; QFRET BODIPY PC-A2 liposome hydrolysis, fluorescence; inhibition, % at 12.2 µM; 0.56% of 370,000 active; AID 743126;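 active means inhibition above mean plus 3 SD of compounds lying within the high and low control bounds, cut at about 19% in these data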
Target sequence (Q9NZ20 whole entry, looked up): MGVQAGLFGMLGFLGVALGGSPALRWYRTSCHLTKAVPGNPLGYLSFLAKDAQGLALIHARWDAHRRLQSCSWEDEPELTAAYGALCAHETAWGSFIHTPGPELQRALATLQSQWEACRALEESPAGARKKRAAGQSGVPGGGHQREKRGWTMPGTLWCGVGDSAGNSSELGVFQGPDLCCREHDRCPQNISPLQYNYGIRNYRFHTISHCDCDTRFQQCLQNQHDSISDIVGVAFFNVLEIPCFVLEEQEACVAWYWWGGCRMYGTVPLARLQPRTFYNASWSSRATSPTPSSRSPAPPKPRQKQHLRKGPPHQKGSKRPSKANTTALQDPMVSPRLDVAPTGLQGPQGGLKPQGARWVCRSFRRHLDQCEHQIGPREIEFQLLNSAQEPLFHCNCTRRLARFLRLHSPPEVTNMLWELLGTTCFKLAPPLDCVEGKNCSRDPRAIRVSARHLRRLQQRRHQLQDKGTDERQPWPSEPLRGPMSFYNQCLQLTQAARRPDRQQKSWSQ
PLCb3 inh: PLC-beta3 (human) inhibition, primary screen; Q01970; AID 720704; inhibition, % at 12.2 µM; Purified PLC-beta3, fluorogenic substrate, fluorescence; 0.18% of 370,000 active
procasp3 activ: activators of human procaspase-3; AID 463141; 0.11% of 330,000 active; activation, % at 8.5 µM; P42574; recombinant procaspase-3 D3A, Ac-DEVD-pNA absorbance 405 nm;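 active means activation above the mean of all tested compounds plus 3 SD, cut at about 21% in these data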
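assay system = Procaspase-3 D3A mutant | signal = absorbance at 405 nm, 0 and 120 min | times = 1 h preincubation plus 2 h reaction at 25 °C | repeats = single replicate | read-out = % activation between DMSO and enzyme-spiked controls | medium = Zinc-free HEPES saline buffer with Triton X-100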
Arrestin-AP2 inh: blocks beta-arrestin peptide binding to AP2 adaptin; FITC-arrestin peptide / GST-AP2 beads, flow cytometry; AP2 beta2 appendage carries R879A mutation; inhibition, % at 10 µM; 0.31% of 340,000 active; AID 504490;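 active means inhibition above a set limit, near 3 SD of compounds lacking own fluorescence, cut at about 54% in these data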
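system = GST-tagged AP2 beta2-adaptin appendage (R879A) on 4 µm glutathione beads | reagent = FITC-labelled arrestin peptide probe, 50 nM final | schedule = compound with beads 12 min RT, then probe 1 h RT | signal = HyperCyt-sampled flow cytometry, FL1 channel, ex 488/em 535 nm | read-out = percent response from loss of bead-bound FITC fluorescence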
PLC-gamma1 inh: PLC-gamma1 (human) inhibition, primary screen; P19174; purified PLC-gamma1, fluorogenic substrate, fluorescence; inhibition, % at 12.2 µM; 0.84% of 370,000 active; in the data active means inhibition above about 9.5%
PLCg1 ctr: PLC-gamma1 inhibition, counter-screen for PLC-beta3 hits. purified PLC-gamma1, fluorogenic substrate, fluorescence. 3.1% of 3,300 active. inhibition, % at 12.3 µM. AID 743258. shares compounds with PLC-gamma1 inh; in the data active means inhibition above about 9.5%
PLCb3 confirm: confirmation of human PLC-beta3 inhibitors; 1% of 3,300 active; purified PLC-beta3, fluorogenic substrate fluorescence; inhibition, % at 12.3 µM; shares compounds with PLC-gamma1 inh
Of the large screens only hits and unclear results are named; the others gave an inactive call (follow-up assays come after a bar, where shown). In the library only some 1.9% were active in any assay of this set; here they are far more common. Unless noted, no stated cut-off is given here; in the data, active means inhibition above about 11%; inactive means the rest.

COc1ccccc1CN1CCC(n2nccc2NC(=O)c2ccccc2Cl)CC1	PLC-gamma1 inh 11 | PLCg1 ctr inactive | PLCb3 confirm inactive
CSCCC(NC(=O)COc1ccccc1)C(=O)OCCOc1ccc(C)cc1 (stereo not given)	none
COc1cccc(NC(=O)N2CCN(c3nnnn3-c3ccccc3)CC2)c1	PLC-gamma1 inh 10 | PLCg1 ctr inactive | PLCb3 confirm inactive
Cn1nc(C(=O)N2CCCC2)c2ccccc2c1=O	none
COC(=O)C(C(=O)OC)c1ccccc1CNS(=O)(=O)c1ccc(C)cc1	none (no result: proCasp7 act, procasp3 activ, Arrestin-AP2 inh)
Cc1ccc(NC(=O)CSc2nnc3ccc(-c4ccncc4)nn23)cc1	none (no result: proCasp7 act, procasp3 activ)
O=C(CCC(=O)N(CC(=O)NC1CCCCC1)Cc1ccccc1)Nc1nccs1	none
COCC(=O)N1CCC(Oc2ccc(C(=O)NC3Cc4ccccc4C3)cc2)CC1	none
C=CCn1c(N2CCCC2)nc2c1c(=O)n(C)c(=O)n2C	PLC-gamma1 inh 9.7 (no result: proCasp7 act, procasp3 activ) | PLCg1 ctr inactive | PLCb3 confirm inactive
O=C(C[C@@H]1C/C=C\C[C@H](Cc2ccc(F)cc2)C(=O)OC[C@H]2CCCN2C1=O)NCCO	PLC-gamma1 inh 10 | PLCg1 ctr inactive | PLCb3 confirm inactive
Cc1ccccc1-n1ccnc1SCC(=O)O	PLCb3 inh 12 | PLCg1 ctr inactive | PLCb3 confirm inactive
O=S1(=O)N=C2CCCCCN2C(c2ccc(Cl)cc2)N1 (stereo not given)	PLC-gamma1 inh 10 | PLCg1 ctr inactive | PLCb3 confirm inactive
O=C1c2ccccc2C(=O)N1Cc1nc2ccccc2c(=O)n1CCCn1ccnc1	PLC-gamma1 inh 12 (no result: proCasp7 act, procasp3 activ) | PLCg1 ctr inactive | PLCb3 confirm inactive
COc1cccc(CNCc2ccccn2)c1OC	PLCb3 inh 14.0 | PLCg1 ctr inactive | PLCb3 confirm inactive
CCC(C(=O)Nc1ccccc1N1CCCC1)c1cccc(C)c1 (stereo not given)	none (no result: proCasp7 act, procasp3 activ, Arrestin-AP2 inh)
O=C(CSc1nc2ccccc2c(=O)n1-c1ccccc1)NCc1ccco1	none
COc1ccccc1C(=O)NNC(=S)Nc1ccccc1	none (no result: proCasp7 act, procasp3 activ)
Nc1ncnc2c1ncn2[C@@H]1O[C@H](CNC(=O)[C@@H]2CCN2)[C@@H](O)[C@H]1O	none
COc1ccc(OC)c(C(C(=O)NC2CCCCC2)N(C(=O)c2snc(C(N)=O)c2N)c2ccccc2OC)c1 (stereo not given)	none
CCOC(=O)N1CCN(C(=O)CN(c2cccc(C)c2)S(=O)(=O)c2ccc(C)cc2)CC1	PLC-gamma1 inh 19.6 | PLCg1 ctr inactive | PLCb3 confirm inactive
O=C1C(=O)N(Cc2ccc(-c3ccc(F)nc3)cc2)c2ccc(OC(F)(F)F)cc21	none (no result: proCasp7 act, procasp3 activ, Arrestin-AP2 inh)
O=C(Nc1cccc(Br)c1)OC1CC2CC1[C@H]1CCCCN1[C@H]2Cc1ccccc1 (stereo not given in full)	none (no result: proCasp7 act, procasp3 activ, Arrestin-AP2 inh)
COC(=O)NNC(=O)C12CC3CC(CC(C3)C1)C2	PLC-gamma1 inh 14 | PLCg1 ctr inactive | PLCb3 confirm inactive
NC1=C(Br)C(=O)c2ncccc2C1=O	PLC-gamma1 inh 9.5 (no result: proCasp7 act, procasp3 activ) | PLCg1 ctr inactive | PLCb3 confirm inactive
N#C/C(=C\c1ccco1)C(=O)NCC1CCCO1 (stereo not given)	PLCb3 inh 12.8, PLC-gamma1 inh 11.2 | PLCg1 ctr inactive | PLCb3 confirm inactive
COc1cccc(NC(=O)Nc2ccncc2)c1	PLCb3 inh 11 | PLCg1 ctr inactive | PLCb3 confirm inactive
CCCC(=O)OC12CCCN(C1)/C(=C/c1ccc(OC)cc1)C2 (stereo not given)	none (no result: proCasp7 act, procasp3 activ, Arrestin-AP2 inh)
O=C(N/N=C/c1coc2ccccc2c1=O)c1ccccc1	none
CCOC(=O)[C@H]1[C@H]2COc3ccc(OC)cc3[C@@H]2N2C(=O)c3ccc(C)cc3NC(=O)[C@@]12C	none
COc1ccc(CNC(=O)C[C@H]2C(=O)N(Cc3ccc(OC)cc3)C[C@@H]2Cc2ccccc2)cc1	PLC-gamma1 inh 10.9 | PLCg1 ctr inactive | PLCb3 confirm inactive
Fc1ccc(CNCc2ccco2)cc1	PLC-gamma1 inh 12 | PLCg1 ctr inactive | PLCb3 confirm inactive
Cc1cc(NC(=O)c2cc(-c3ccccc3)on2)n(-c2ccccc2)n1	PLCb3 inh 12 | PLCg1 ctr inactive | PLCb3 confirm inactive
O=C(Nc1ccc(Cl)cc1)c1ccc(CN2CCc3ccccc3C2)cc1	sPLA2-III inh 20, PLC-gamma1 inh 13 | PLCg1 ctr inactive | PLCb3 confirm inactive
CCCNC(=O)c1ccc(CN2CCc3ccccc3C2)cc1	none
O=S(Cc1cc(Oc2ccccc2)nc(-c2ccccc2)n1)c1ccccc1 (stereo not given)	PLC-gamma1 inh 13 | PLCg1 ctr inactive | PLCb3 confirm inactive
